From ChEMBL document CHEMBL5705905, “Pharmacological targeting of kinases MST1 and MST2 augments tissue repair and regeneration” (Sci Transl Med, 2016)
Calls of active or inactive are those of the source. No cut-off for these calls is given here.

How the values were obtained:
[1] = molecular target: T1, Serine/threonine-protein kinase 4 (Homo sapiens, UniProt Q13043); test: Inhibition of recombinant His-tagged full-length MST1 (unknown origin) expressing in Escherichia coli assessed as MOB1a phosphorylation level incubated for 30 min in the presence of 30 uM ATP by immunoblot analysis
T1 sequence (Q13043 whole entry): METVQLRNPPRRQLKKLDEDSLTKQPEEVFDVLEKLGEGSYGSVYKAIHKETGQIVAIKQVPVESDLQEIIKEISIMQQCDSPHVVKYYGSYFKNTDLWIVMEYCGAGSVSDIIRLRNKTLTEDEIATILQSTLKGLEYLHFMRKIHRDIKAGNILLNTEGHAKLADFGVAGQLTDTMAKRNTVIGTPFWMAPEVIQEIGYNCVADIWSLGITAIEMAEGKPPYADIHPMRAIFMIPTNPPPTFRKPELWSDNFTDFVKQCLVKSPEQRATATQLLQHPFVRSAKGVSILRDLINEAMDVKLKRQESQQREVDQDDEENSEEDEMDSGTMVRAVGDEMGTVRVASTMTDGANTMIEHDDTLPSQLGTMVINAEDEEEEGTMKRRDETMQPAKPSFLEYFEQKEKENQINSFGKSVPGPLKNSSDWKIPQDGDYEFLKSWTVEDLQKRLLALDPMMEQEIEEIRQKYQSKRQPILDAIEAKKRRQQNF

[2] = system: Tyrosine-protein kinase ABL1 (Homo sapiens), P00519 [Q252H]; test: Inhibition of ABL1 Q252H mutant (unknown origin) assessed as remaining activity at 1 uM by Kinome scan method relative to control
How it was run: (§1)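 Active-site-dependent competition-binding (KINOMEscan) panel of 468 kinases, test compound at 1 μM (from a 10 mM DMSO stock). Read-out is ctrl% = (test signal − positive control signal)/(negative control signal − positive control signal) × 100. DMSO is the negative control (100%) and a control compound is the positive control (0%). Lower ctrl% means tighter binding.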

[3] = system: Tyrosine-protein kinase ABL1 (Homo sapiens), P00519 [T315I]; test: Inhibition of ABL1 T315I mutant (unknown origin) assessed as remaining activity at 1 uM by Kinome scan method relative to control; how it was run: as §1
[4] = molecular target: Serine/threonine-protein kinase BRSK2 (Homo sapiens) (UniProt Q8IWQ3); test: Inhibition of BRSK2 (unknown origin) assessed as remaining activity at 1 uM by Kinome scan method relative to control; how it was run: as §1
[5] = molecular target: Cyclin-dependent kinase-like 1 (Homo sapiens) (UniProt Q00532); test: Inhibition of CDKL1 (unknown origin) assessed as remaining activity at 1 uM by Kinome scan method relative to control
How it was run: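 Active-site-dependent competition-binding profiling (KINOMEscan) at 1 μM against a 468-kinase panel; compound supplied from a 10 mM DMSO stock. Read-out is ctrl% = (test signal − positive control signal)/(negative control signal − positive control signal) × 100. DMSO is the negative control (100%) and a control compound the positive control (0%). Lower ctrl% means tighter binding.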

[6] = molecular target: Serine/threonine-protein kinase DCLK3 (Homo sapiens) (UniProt Q9C098); test: Inhibition of DCAMKL3 (unknown origin) assessed as remaining activity at 1 uM by Kinome scan method relative to control
[7] = molecular target: Ephrin type-A receptor 2 (Homo sapiens) (UniProt P29317); test: Inhibition of EPHA2 (unknown origin) assessed as remaining activity at 1 uM by Kinome scan method relative to control
[8] = molecular target: Ephrin type-B receptor 3 (Homo sapiens) (UniProt P54753); test: Inhibition of EPHB3 (unknown origin) assessed as remaining activity at 1 uM by Kinome scan method relative to control
[9] = molecular target: Inhibitor of nuclear factor kappa-B kinase subunit beta (Homo sapiens) (UniProt O14920); test: Inhibition of IKK-beta (unknown origin) assessed as remaining activity at 1 uM by Kinome scan method relative to control
[10] = molecular target: LIM domain kinase 1 (Homo sapiens) (UniProt P53667); test: Inhibition of LIMK1 (unknown origin) assessed as remaining activity at 1 uM by Kinome scan method relative to control
[11] = molecular target: Leucine-rich repeat serine/threonine-protein kinase 2 (Homo sapiens) (UniProt Q5S007); test: Inhibition of LRRK2 (unknown origin) assessed as remaining activity at 1 uM by Kinome scan method relative to control
[12] = molecular target: Dual specificity mitogen-activated protein kinase kinase 3 (Homo sapiens) (UniProt P46734); test: Inhibition of MEK3 (unknown origin) assessed as remaining activity at 1 uM by Kinome scan method relative to control
[13] = molecular target: Tyrosine-protein kinase Mer (Homo sapiens) (UniProt Q12866); test: Inhibition of MERTK (unknown origin) assessed as remaining activity at 1 uM by Kinome scan method relative to control
[14] = molecular target: RAF proto-oncogene serine/threonine-protein kinase (Homo sapiens) (UniProt P04049); test: Inhibition of RAF1 (unknown origin) assessed as remaining activity at 1 uM by Kinome scan method relative to control
[15] = molecular target: Ribosomal protein S6 kinase alpha-1 (Homo sapiens) (UniProt Q15418); test: Inhibition of N-terminal kinase domain RSK1 (unknown origin) assessed as remaining activity at 1 uM by Kinome scan method relative to control
[16] = molecular target: Ribosomal protein S6 kinase alpha-1 (Homo sapiens) (UniProt Q15418); test: Inhibition of C-terminal kinase domain RSK1 (unknown origin) assessed as remaining activity at 1 uM by Kinome scan method relative to control; how it was run: as §1
[17] = molecular target: Ribosomal protein S6 kinase alpha-2 (Homo sapiens) (UniProt Q15349); test: Inhibition of C-terminal kinase domain RSK3 (unknown origin) assessed as remaining activity at 1 uM by Kinome scan method relative to control; how it was run: as §1
[18] = molecular target: Serine/threonine-protein kinase SIK1 (Homo sapiens) (UniProt P57059); test: Inhibition of SIK (unknown origin) assessed as remaining activity at 1 uM by Kinome scan method relative to control
[19] = molecular target: NUAK family SNF1-like kinase 2 (Homo sapiens) (UniProt Q9H093); test: Inhibition of SNARK (unknown origin) assessed as remaining activity at 1 uM by Kinome scan method relative to control
[20] = molecular target: SRSF protein kinase 3 (Homo sapiens) (UniProt Q9UPE1); test: Inhibition of SRPK3 (unknown origin) assessed as remaining activity at 1 uM by Kinome scan method relative to control
[21] = molecular target: Serine/threonine-protein kinase 32A (Homo sapiens) (UniProt Q8WU08); test: Inhibition of YANK1 (unknown origin) assessed as remaining activity at 1 uM by Kinome scan method relative to control
[22] = molecular target: T1, Serine/threonine-protein kinase 4; test: Binding affinity to MST1 (unknown origin) assessed as dissociation constant
[23] = molecular target: Mitogen-activated protein kinase kinase kinase 3 (Homo sapiens, UniProt Q99759); test: Binding affinity to MAP3K3 (unknown origin) assessed as dissociation constant
Primary hepatocyte = test: Inhibition of MST1/2 (unknown origin) in mouse Primary hepatocyte cells assessed as H2O2 stimulated MOB1 phosphorylation level at 1 to 3 uM by immunoblot analysis; type: cell-based; settings: dose 1-3 µM
[24] = Inhibition of recombinant His-tagged full-length MST1 Y101F mutant (unknown origin) expressing in Escherichia coli assessed as MOB1 phosphorylation level incubated for 15 min by immunoblot analysis; parameters: species or system Homo sapiens

Chain of Ribosomal protein S6 kinase alpha-1 (Homo sapiens) (Q15418 whole entry, the tested form may be a part): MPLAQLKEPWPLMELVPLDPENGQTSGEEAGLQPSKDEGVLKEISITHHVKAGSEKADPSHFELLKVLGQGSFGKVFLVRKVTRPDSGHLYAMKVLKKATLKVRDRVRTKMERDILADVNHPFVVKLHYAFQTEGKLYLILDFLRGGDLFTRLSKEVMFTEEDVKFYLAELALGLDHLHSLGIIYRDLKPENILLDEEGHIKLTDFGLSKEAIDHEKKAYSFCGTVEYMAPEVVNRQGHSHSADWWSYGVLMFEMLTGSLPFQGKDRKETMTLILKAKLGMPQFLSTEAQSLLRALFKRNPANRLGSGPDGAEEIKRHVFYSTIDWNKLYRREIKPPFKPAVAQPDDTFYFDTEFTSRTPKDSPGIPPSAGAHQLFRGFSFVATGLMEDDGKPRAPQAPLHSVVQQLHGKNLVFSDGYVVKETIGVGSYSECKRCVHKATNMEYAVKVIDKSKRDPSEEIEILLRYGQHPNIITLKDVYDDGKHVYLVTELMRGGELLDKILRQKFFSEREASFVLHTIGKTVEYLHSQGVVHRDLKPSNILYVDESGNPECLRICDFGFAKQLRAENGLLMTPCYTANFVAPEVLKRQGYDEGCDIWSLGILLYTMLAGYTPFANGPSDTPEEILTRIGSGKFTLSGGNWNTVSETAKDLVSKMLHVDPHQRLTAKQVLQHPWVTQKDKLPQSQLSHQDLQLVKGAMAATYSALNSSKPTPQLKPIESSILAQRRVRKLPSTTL
Chain of Serine/threonine-protein kinase 32A (Homo sapiens) (Q8WU08 whole entry): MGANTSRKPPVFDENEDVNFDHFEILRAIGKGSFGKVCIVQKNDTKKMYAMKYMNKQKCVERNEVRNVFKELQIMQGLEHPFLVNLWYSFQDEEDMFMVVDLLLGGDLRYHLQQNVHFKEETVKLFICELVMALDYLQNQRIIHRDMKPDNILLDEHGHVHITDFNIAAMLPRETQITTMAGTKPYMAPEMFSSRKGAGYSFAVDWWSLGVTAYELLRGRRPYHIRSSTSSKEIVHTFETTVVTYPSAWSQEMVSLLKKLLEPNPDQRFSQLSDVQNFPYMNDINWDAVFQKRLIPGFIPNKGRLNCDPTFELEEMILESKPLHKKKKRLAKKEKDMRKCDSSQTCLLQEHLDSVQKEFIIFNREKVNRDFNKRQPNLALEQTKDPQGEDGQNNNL
Chain of Ephrin type-B receptor 3 (Homo sapiens) (P54753 whole entry): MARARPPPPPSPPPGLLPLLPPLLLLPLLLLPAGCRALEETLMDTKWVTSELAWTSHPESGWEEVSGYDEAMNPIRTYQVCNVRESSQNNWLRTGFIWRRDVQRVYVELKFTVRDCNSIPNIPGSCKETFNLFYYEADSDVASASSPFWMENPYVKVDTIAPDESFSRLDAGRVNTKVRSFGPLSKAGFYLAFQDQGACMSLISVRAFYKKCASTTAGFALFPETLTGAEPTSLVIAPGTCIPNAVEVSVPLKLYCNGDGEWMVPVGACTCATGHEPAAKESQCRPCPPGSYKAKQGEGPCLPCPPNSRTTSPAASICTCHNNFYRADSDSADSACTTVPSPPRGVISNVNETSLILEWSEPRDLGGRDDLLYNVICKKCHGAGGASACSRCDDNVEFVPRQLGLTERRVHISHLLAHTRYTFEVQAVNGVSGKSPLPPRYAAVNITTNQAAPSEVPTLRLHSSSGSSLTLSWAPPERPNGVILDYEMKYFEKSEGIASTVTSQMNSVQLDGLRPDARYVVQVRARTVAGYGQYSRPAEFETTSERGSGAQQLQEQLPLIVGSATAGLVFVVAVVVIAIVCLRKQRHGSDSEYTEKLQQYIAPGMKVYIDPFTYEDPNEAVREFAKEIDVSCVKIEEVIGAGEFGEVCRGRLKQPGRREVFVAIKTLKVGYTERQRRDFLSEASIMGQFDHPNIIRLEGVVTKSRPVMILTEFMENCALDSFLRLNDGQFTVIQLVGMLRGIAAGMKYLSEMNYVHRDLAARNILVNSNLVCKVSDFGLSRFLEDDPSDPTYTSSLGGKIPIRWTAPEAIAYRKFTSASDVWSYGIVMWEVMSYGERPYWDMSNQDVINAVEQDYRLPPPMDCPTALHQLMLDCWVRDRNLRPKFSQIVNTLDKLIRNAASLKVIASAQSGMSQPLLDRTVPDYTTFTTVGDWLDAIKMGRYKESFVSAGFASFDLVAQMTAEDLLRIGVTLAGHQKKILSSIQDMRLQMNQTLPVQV
Chain of Serine/threonine-protein kinase SIK1 (Homo sapiens) (P57059 whole entry): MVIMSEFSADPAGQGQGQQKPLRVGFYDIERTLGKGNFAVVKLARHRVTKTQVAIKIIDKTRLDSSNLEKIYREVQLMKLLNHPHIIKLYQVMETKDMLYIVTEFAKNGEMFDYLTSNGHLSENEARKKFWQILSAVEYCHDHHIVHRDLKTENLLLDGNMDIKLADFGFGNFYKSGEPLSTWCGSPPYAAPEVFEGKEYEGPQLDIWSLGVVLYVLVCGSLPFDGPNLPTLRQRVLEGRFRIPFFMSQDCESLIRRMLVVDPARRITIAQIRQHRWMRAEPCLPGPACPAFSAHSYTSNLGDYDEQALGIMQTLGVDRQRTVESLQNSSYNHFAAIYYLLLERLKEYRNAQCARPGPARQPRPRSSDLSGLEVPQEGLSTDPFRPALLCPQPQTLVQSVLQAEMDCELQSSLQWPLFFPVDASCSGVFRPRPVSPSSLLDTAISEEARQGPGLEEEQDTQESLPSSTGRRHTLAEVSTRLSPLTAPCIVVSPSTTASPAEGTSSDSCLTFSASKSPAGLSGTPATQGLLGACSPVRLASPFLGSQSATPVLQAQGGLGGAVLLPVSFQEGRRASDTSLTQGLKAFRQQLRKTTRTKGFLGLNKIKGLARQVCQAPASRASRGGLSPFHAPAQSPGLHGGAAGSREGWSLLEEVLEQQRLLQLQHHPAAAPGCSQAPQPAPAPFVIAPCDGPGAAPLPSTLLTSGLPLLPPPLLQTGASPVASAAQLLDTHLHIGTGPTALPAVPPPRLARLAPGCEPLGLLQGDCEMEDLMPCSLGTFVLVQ
Chain of Mitogen-activated protein kinase kinase kinase 3 (Q99759 whole entry): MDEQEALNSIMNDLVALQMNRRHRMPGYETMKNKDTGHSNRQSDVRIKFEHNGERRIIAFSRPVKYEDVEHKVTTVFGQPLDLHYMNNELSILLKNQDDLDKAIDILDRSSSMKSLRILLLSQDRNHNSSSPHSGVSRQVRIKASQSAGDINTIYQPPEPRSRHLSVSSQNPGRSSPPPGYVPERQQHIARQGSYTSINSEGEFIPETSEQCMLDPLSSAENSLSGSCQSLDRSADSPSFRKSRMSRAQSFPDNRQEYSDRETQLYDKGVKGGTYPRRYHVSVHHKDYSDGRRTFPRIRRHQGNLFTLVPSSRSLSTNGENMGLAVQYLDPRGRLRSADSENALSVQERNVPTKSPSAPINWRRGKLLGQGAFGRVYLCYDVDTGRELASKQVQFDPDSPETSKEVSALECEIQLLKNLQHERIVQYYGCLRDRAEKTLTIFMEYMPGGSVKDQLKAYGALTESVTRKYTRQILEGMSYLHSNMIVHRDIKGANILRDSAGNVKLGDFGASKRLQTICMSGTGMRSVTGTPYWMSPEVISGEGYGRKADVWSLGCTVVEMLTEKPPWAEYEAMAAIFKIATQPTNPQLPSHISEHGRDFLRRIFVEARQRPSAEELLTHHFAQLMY
Chain of Dual specificity mitogen-activated protein kinase kinase 3 (Homo sapiens) (P46734 whole entry): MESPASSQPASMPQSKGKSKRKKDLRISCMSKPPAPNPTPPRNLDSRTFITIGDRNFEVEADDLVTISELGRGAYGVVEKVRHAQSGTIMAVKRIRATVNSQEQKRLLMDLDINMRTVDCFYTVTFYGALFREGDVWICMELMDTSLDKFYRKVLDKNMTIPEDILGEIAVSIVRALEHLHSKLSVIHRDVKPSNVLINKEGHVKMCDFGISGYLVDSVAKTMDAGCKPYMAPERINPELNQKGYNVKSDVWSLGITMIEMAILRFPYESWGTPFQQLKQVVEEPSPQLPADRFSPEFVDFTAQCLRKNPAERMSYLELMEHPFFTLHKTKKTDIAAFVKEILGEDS
Chain of Serine/threonine-protein kinase BRSK2 (Homo sapiens) (Q8IWQ3 whole entry): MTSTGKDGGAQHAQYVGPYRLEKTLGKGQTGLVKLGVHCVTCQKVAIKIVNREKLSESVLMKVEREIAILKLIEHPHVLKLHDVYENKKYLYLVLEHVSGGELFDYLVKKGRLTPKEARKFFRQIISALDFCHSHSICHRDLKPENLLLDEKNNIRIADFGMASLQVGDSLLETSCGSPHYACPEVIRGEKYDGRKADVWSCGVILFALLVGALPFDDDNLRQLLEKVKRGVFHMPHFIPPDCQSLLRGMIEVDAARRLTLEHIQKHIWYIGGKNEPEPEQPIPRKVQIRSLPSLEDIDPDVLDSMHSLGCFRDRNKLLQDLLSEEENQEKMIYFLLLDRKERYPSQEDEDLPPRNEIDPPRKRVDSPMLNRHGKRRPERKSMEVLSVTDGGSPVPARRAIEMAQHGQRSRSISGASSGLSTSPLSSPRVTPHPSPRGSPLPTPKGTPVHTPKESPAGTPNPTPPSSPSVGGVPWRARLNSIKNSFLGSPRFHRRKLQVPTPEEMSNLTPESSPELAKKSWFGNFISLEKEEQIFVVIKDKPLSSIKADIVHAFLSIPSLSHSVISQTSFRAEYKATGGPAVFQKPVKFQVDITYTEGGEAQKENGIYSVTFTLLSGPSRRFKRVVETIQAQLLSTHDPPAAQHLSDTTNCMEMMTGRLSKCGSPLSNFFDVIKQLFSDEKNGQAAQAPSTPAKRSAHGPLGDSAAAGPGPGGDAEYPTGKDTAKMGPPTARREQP
Chain of Cyclin-dependent kinase-like 1 (Homo sapiens) (Q00532 whole entry): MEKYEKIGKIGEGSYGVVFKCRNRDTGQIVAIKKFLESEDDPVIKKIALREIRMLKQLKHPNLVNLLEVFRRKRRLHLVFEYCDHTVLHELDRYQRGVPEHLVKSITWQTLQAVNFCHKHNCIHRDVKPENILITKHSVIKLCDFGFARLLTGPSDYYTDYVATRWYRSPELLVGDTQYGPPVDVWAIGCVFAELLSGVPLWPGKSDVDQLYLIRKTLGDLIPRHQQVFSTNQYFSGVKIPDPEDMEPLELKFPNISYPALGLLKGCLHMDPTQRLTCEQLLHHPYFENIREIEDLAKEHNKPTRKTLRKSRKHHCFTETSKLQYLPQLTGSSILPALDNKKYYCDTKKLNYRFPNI

Work on CN1C(=O)c2sccc2N(C)c2nc(Nc3ccc(S(N)(=O)=O)cc3)ncc21 yielded an IC50 [1] of 378 nM, an Activity [2] of 15% and an Activity [3] of 15%. For the same compound, the Activity [4] was 99%, the Activity [5] was 100% and the Activity [6] was 100%. The Activity [7] was 99%, the Activity [8] was 95% and the Activity [9] was 100%. The Activity [10] was 96%, the Activity [11] was 37% and the Activity [12] was 66%. The Activity [13] was 100%, the Activity [14] was 80% and the Activity [15] was 91%. The Activity [16] was 100%, the Activity [17] was 92% and the Activity [18] was 100%. For the same compound, the Activity [19] was 12%, the Activity [20] was 100% and the Activity [21] was 100%. The Kd [22] was 17 nM, the Kd [23] was 27 nM and the inhibition (Primary hepatocyte) was “Active”. It also gave an IC50 [24] of 355 nM.
